9 compounds from ChEMBL document CHEMBL1158835, “Hirsutane sesquiterpenes from the fungus Lentinus connatus BCC 8996” (J Nat Prod, 2005) can be followed below.

The IC50 is the point on the concentration scale where inhibition reaches its midpoint.

The test system of one experiment is Plasmodium falciparum. Nature of the experiment: Antimalarial activity against multidrug-resistant Plasmodium falciparum K1 after 42 hrs by [3H]hypoxanthine uptake. It is filed as functional, organism-based. A digest of the protocol:
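Microculture radioisotope method following Desjardins; growth of multidrug-resistant K1 parasites read as in vitro [3H]-hypoxanthine uptake. IC50 = concentration giving 50% reduction in parasite growth. Dihydroartemisinin run as standard.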

Another experiment relates to KB. Nature of the experiment: Cytotoxicity against human KB cells by SRB assay. It is filed as functional, cell-based. Summed up: (§1)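 Colorimetric (Skehan) cytotoxicity assay on KB human epidermoid carcinoma, BC human breast cancer, NCI-H187 human small cell lung cancer, and Vero African green monkey kidney […] cells. Ellipticine served as the reference substance. Activity is expressed as IC50.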
(Sulforhodamine B stains cellular protein and so reports cell mass.)

Experiment [1] in a line: Cytotoxicity against human BC cells by SRB assay. It is filed as functional, cell-based. A digest of the protocol:
as §1

For a further experiment, the system named is NCI-H187. Put plainly: Cytotoxicity against human NCI-H187 cells by SRB assay. In kind it is functional, cell-based. Summed up:
as §1

For another experiment, the system named is Vero. Put plainly: Cytotoxicity against african green monkey Vero cells by SRB assay. In kind it is cell-based. Conditions: Chlorocebus sabaeus. A digest of the protocol: as §1

In brackets after ≈: the same amount, converted by molar mass.

Take `C=C1C(=O)[C@H]2O[C@]23C[C@H]2CC(C)(C)[C@H](O)[C@H]2[C@]13C` [HYPNOPHILIN]: the IC50 in the experiment on Plasmodium falciparum was above 20 mg/L; in the experiment with KB it was above 20 mg/L; in experiment [1], above 20 mg/L; in the experiment with NCI-H187 it was above 20 mg/L; with Vero it was above 50 mg/L.
In the case of `CC(C)=C[C@@H](O)C1=CC(=O)[C@@H]2O[C@@H]2C1=O` [PANEPOXYDIONE], the IC50 in the experiment on Plasmodium falciparum was 2.1 mg/L (≈ 10.1 µM); in the experiment on KB it was 0.8 mg/L (≈ 3.84 µM); in experiment [1], 0.8 mg/L (≈ 3.84 µM); with NCI-H187 it was 0.22 mg/L (≈ 1.06 µM); in the experiment on Vero, 0.2 mg/L (≈ 0.961 µM).
As to `CC1(C)C[C@@H]2CC3=CC(=O)[C@@](O)(CO)[C@@]3(C)[C@@H]2[C@H]1O` [CONNATUSIN B], the IC50 in the experiment with Plasmodium falciparum is above 20 mg/L; in the experiment with KB, above 20 mg/L; in experiment [1], above 20 mg/L; with NCI-H187, above 20 mg/L; with Vero it was above 50 mg/L.
`C=C1[C@@H](O)[C@H]2O[C@]23C[C@H]2CC(C)(C)[C@H](O)[C@H]2[C@]13C` [HYPNOPHILIN 1]: the IC50 in the experiment with Plasmodium falciparum is 3.1 mg/L (≈ 12.4 µM); in the experiment on KB, above 20 mg/L; in experiment [1], above 20 mg/L; with NCI-H187, 0.67 mg/L (≈ 2.68 µM); in the experiment on Vero, 1.1 mg/L (≈ 4.39 µM).
`CC(C)=C[C@H](O)C1=C[C@@H](O)[C@@H]2O[C@@H]2C1=O` [PANEPOXYDONE]: the IC50 in the experiment with Plasmodium falciparum turned out to be 3.4 mg/L (≈ 16.2 µM); in the experiment on KB, 1.9 mg/L (≈ 9.04 µM); in experiment [1], 2.9 mg/L (≈ 13.8 µM); in the experiment on NCI-H187 it was 0.66 mg/L (≈ 3.14 µM); with Vero, 0.9 mg/L (≈ 4.28 µM).
In the same order, the values of `COc1ccc2c(c1)C(=O)CC(C)(C)O2` are above 20 mg/L, above 20 mg/L, above 20 mg/L, above 20 mg/L and above 50 mg/L.
For `CC1=C(O)C(=O)[C@]2(O)C[C@H]3CC(C)(C)[C@H](O)[C@H]3[C@]12C` [CONNATUSIN A] the same measures were above 20 mg/L, above 20 mg/L, above 20 mg/L, above 20 mg/L and above 50 mg/L.
As for `Cc1c2ccncc2c(C)c2c1[nH]c1ccccc12` [ELLIPTECINE], the IC50 with KB was found to be 0.21 mg/L (≈ 0.853 µM); in experiment [1], 0.27 mg/L (≈ 1.1 µM); with NCI-H187 it was 0.32 mg/L (≈ 1.3 µM).
`C[C@H]1[C@@H](O)O[C@@H]2O[C@@]3(C)CC[C@H]4[C@H](C)CC[C@@H]1[C@@]24OO3` [ARTENIMOL] showed an IC50 in the experiment with Plasmodium falciparum of 0.0018 mg/L (≈ 0.00633 µM).
